Measurements as given in ChEMBL document CHEMBL4673306, “Exploration of nitrogen heterocycle scaffolds for the development of potent human neutrophil elastase inhibitors” (Bioorg Med Chem, 2021).
pIC50: −log10 of the molar value.

How the values were obtained:
Neutrophil elastase = target: T1, Neutrophil elastase (Homo sapiens, UniProt P08246); experiment: Inhibition of human neutrophil elastase using N-methylsuccinyl-Ala-Ala-Pro-Val-7-amino-4-methylcoumarin as substrate measured for every 30 sec for 10 mins by fluorescence based assay; conditions: for pIC50: read-out: IC50
T1 sequence (P08246 whole entry): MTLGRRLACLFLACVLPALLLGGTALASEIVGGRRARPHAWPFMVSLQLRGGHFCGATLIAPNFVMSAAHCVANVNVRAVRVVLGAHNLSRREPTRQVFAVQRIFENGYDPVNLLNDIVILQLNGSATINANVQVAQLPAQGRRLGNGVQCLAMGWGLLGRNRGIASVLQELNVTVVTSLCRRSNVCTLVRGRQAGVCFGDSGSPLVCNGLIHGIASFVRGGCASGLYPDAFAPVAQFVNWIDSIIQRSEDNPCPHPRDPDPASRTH

[1] = Stability of compound in PBS at pH 7.4 assessed as half life by spectrophotometry; format: physicochemical; conditions: buffer
Procedure, shortened: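 Spontaneous hydrolysis measured at 20 °C in 0.05 M phosphate buffer, pH 7.4, with compound at 20 μM. Absorbance was read at each compound's characteristic maximum over time until it stopped falling (A∞). k' was taken from the slope of log(At − A∞) versus time, and t1/2 = 0.693/k'.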

IC50 (Neutrophil elastase)	Compound	t1/2 [1] [h]	pIC50 (Neutrophil elastase)
Not Active	COc1cccc(NC(=O)c2cnc3c(Cl)c(C(C)(C)C)nn3c2C)c1	–	–
–	Cc1cccc(C(=O)n2cc(C#N)c3ncccc32)c1	1.28	–
–	Cc1ccc(C(=O)n2nc(C#N)c3cccnc32)cc1	–	5.82
–	N#Cc1cn(C(=O)C2CC2)c2cccnc12	4.472	7.64
–	Cc1cccc(C(=O)n2nc(C)c3cnccc32)c1	–	6.12
–	N#Cc1nn(C(=O)c2ccccc2)c2ncccc12	–	6.80
–	Nc1nn(C(=O)C2CC2)c2ncccc12	–	5.00
Not Active	COc1cccc(CNC(=O)c2cnc3cc(C(C)(C)C)nn3c2C)c1	–	–
–	O=C(C1CC1)n1nc([N+](=O)[O-])c2cccnc21	1.56	7.68
Not Active	COc1cccc(CNC(=O)c2cnc3cc(C)nn3c2C)c1	–	–
–	Cc1cccc(C(=O)n2nc(C#N)c3cnccc32)c1	0.203	8.00
Not Active	COc1cccc(NC(=O)c2cnc3cc(C)nn3c2C)c1	–	–
–	O=C(C1CC1)n1ccc2nccnc21	–	5.10
–	O=C(C1CC1)n1nc(C(F)(F)F)c2cccnc21	14.7	7.30
–	CCOC(=O)c1nn(C(=O)c2cccc(C)c2)c2ccncc12	2.45	7.80
–	CCOC(=O)c1nn(C(=O)C2CC2)c2ccncc12	7.28	7.16
–	N#Cc1nn(C(=O)C2CCCC2)c2ncccc12	–	6.85

IC50 (Neutrophil elastase)	Compound	t1/2 [1] [h]	pIC50 (Neutrophil elastase)
Not Active	N#Cc1nn(Cc2ccccc2)c2ncccc12	–	–
–	Cc1cccc(C(=O)n2nc(C(=O)OC(C)C)c3cccnc32)c1	–	6.01
–	N#Cc1nn(C(=O)C2CCCCC2)c2ncccc12	–	5.96
–	N#Cc1cn(C(=O)C2CC2)c2nccnc12	1.677	–
–	Cc1cccc(C(=O)n2nc(C(F)(F)F)c3cnccc32)c1	1.777	7.48
–	N#Cc1nn(C(=O)C2CC2)c2ccncc12	1.32	7.10
–	Cc1cccc(C(=O)n2nc(C#N)c3cccnc32)c1	–	6.48
–	N#Cc1nn(C(=O)C2CC2)c2ncccc12	–	7.47
–	CCOC(=O)c1nn(C(=O)c2cccc(C)c2)c2ncccc12	–	5.70
Not Active	COc1cccc(CNC(=O)c2cnc3c(Cl)c(C(C)(C)C)nn3c2C)c1	–	–
Not Active	COc1cccc(CNC(=O)c2cnn3c(C)c(C(C)=O)cnc23)c1	–	–
Not Active	COc1cccc(NC(=O)c2cnc3cc(C(C)(C)C)nn3c2C)c1	–	–
Not Active	COc1cccc(NC(=O)c2cnn3c(C)c(C(C)=O)cnc23)c1	–	–
–	N#Cc1cn(C(=O)C2CC2)c2cnccc12	–	6.74
–	O=C(C1CC1)n1nc(C(F)(F)F)c2cnccc21	6.435	7.06
–	Cc1cccc(C(=O)n2nc(C(F)(F)F)c3cccnc32)c1	–	6.38
–	Cc1cccc(C(=O)n2cc(C#N)c3cnccc32)c1	2.722	–
